Reference: paper PMC11618456 (Nature Communications, 2024)

Columns and labels:
[1] = Cytotoxicity MTT assay; type: cell-based; settings: human, A549 cells, CC50, half-cytotoxic concentration, 72 h, MTT; mean ± SD (n ≥ 3)
[2] = tested on: A549 cells; assay: Cytotoxicity MTT assay; type: cell-based; settings: Table 1
[3] = Metabolic stability in human liver microsomes; type: in vitro ADME; settings: for Stability in HLM (% remaining) 30 min / Stability in HLM (% remaining) 60 min: 1 mg/mL HLM, 1 mM NADPH, 20 µM compound, mean ± SD
Method in brief: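 Incubations in 1× PBS held 1 mg/mL HLM, 1 mM NADPH and 20 µM test compound at 37 °C for up to 60 min. Remaining compound was quantified by UPLC-QTOFMS, n = 3 per time point.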

[4] = Pharmacokinetics in WT mice after oral treatment; type: in vivo, mouse; settings: 100 mg/kg po, Fig. 1d
[5] = tested on: Fech-mut mice; assay: EPP-associated phototoxicity in Fech-mut mice after light exposure; type: in vivo, mouse
[6] = tested on: PPIX in serum of Fech-mut mice; assay: PPIX distribution in serum of Fech-mut mice; type: in vivo, mouse; settings: 100 mg/kg po
[7] = biological target: T1, ABCG2 (Mus musculus, UniProt Q7TMS5); assay: PPIX efflux from RBCs of Fech-mut mice; type: cell-based; settings: 10 µM, up to 3 h
T1 sequence (Q7TMS5 1-657): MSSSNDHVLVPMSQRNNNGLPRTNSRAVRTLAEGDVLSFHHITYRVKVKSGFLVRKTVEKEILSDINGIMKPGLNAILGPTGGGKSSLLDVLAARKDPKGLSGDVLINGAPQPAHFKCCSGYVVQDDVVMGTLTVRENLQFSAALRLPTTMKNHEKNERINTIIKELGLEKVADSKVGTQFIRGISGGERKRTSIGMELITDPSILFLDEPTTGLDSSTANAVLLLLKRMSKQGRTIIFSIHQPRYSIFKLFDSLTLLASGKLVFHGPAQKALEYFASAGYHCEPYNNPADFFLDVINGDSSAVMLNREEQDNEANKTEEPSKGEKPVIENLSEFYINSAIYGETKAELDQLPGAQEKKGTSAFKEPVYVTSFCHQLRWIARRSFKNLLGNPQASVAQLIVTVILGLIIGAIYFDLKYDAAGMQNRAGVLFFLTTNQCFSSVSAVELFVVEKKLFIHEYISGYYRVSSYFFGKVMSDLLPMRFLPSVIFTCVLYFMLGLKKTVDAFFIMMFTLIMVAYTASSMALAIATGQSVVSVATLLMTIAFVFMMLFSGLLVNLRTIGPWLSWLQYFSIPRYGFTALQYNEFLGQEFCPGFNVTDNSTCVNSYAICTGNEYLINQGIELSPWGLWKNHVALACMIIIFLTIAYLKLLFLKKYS
Method in brief: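 Fech-mut mouse RBCs were cultured in phenol-red-free RPMI 1640 at 2 × 10^8 cells/well, 37 °C, gently shaken and light-protected, with or without 10 µM test compound for 1 or 3 h. Medium PPIX was read by fluorescence (ex 405 nm, em 630 nm) and expressed as % of RBC PPIX at time 0. n = 3 mice, duplicate incubations, mean ± SEM.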

[8] = tested on: ABCB1; assay: Effect on ABCB1; type: in vivo, mouse; settings: WT mice, 100 mg/kg po pretreatment, paclitaxel as substrate
[9] = tested on: Fech-mut mice; assay: Safety after short-term treatment; type: in vivo, mouse; settings: 100 mg/kg po, 5 days
[10] = tested on: WT mice; assay: Sub-chronic study; type: in vivo, mouse; settings: 100 mg/kg po, 23 days
Method in brief: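 Male wild-type mice aged 8 weeks got vehicle or test compound 100 mg/kg orally for 23 days (n = 4 per group), weighed daily before dosing. On day 24, blood, liver, kidney and spleen were collected for organ/body weight ratios. Serum ALT, AST and ALP were measured by enzymatic kits, and liver histology was assessed.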

[11] = in vitro; settings: Fech-mut (BALB/c background), mouse, serum from Fech-mut mice treated with K31, oral, 100 mg/kg

SMILES: COc1ccc2c3c([nH]c2c1)[C@H](CC(C)C)N1C(=O)[C@H](CC(=O)NC(C)C)NC(=O)[C@@H]1C3 [K31]
- CC50 at 72 h [1]: > 100 µM
- cytotoxicity compared with other Ko143 analogs [2]: less cytotoxic when compared to other Ko143 analogs
- Stability in HLM (% remaining) 30 min [3]: 65 ± 3 % remaining
- Stability in HLM (% remaining) 60 min [3]: 49 ± 9 % remaining
- metabolic stability (in words) ([3]; incubation with human liver microsomes, Fig. 1c): significantly improved
- pharmacokinetic profile after oral treatment (in words) [4]: outstanding pharmacokinetic profiles
- withdrawal test: phototoxicity after K31 withdrawal ([5]; 100 mg/kg po days 1-4, then withdrawn, light continued days 5-8): recurrence of light-triggered phototoxicity was observed in the skin of Fech-mut mice from the second day of K31 withdrawal
- oxidative stress and inflammation in the skin ([5]; 100 mg/kg po, light exposure, once daily for 5 days): attenuated oxidative stress and inflammation
- light-triggered phototoxicity (gross appearance of the skin) ([5]; 30 and 100 mg/kg po, once daily for 5 days, both sexes): significantly decreased
- histological changes of skin (missing epidermis, damaged subepidermal collagen) ([5]; po pretreatment, light exposure, H&E, Sirius Red): prevented
- PPIX in serum (in words) [6]: significant decrease
- PPIX release from the RBCs of Fech-mut mice (in words) [7]: markedly decreased
- inhibitory effect on ABCB1 [8]: no inhibitory effect
- PPIX levels in the liver (in words) [9]: did not alter
- liver damage, alanine aminotransaminase (in words) [9]: did not potentiate liver damage
- mean corpuscular hemoglobin in blood (in words) [9]: no significant impact
- total hemoglobin in blood (in words) [9]: no significant impact
- morphological changes in the liver and kidney ([9]; H&E): did not cause morphological changes
- biomarkers of liver toxicity (ALT, AST, ALP) (in words) [10]: did not alter
- growth (body weight gain) (in words) [10]: did not alter
- ratios of organ (liver, kidney, and spleen) to body weight (in words) [10]: did not alter
- fraction unbound at 16 h [11]: 0.0585

SMILES: COc1ccc2c3c([nH]c2c1)[C@H](CC(C)C)N1C(=O)[C@H](CC(=O)NC(C)(C)C)NC(=O)[C@@H]1C3 [K3]
- CC50 at 72 h [1]: 58.9 ± 5.3 µM
- Stability in HLM (% remaining) 30 min [3]: 74 ± 25 % remaining
- Stability in HLM (% remaining) 60 min [3]: 60 ± 3 % remaining

SMILES: COc1ccc2c3c([nH]c2c1)[C@H](CC(C)C)N1C(=O)[C@H](CC(=O)N2CCCCC2)NC(=O)[C@@H]1C3 [K25]
- CC50 at 72 h [1]: 26.5 ± 2.5 µM

SMILES: COc1ccc2c3c([nH]c2c1)[C@H](CC(C)C)N1C(=O)[C@H](CC(=O)NC2CCCCC2)NC(=O)[C@@H]1C3 [K23]
- CC50 at 72 h [1]: 46.6 ± 0.9 µM
- Stability in HLM (% remaining) 30 min [3]: 45 ± 2 % remaining
- Stability in HLM (% remaining) 60 min [3]: 26 ± 2 % remaining

SMILES: COc1ccc2c3c([nH]c2c1)[C@H](CC(C)C)N1C(=O)[C@H](CC(=O)NCc2ccccc2)NC(=O)[C@@H]1C3 [K33]
- CC50 at 72 h [1]: 31.1 ± 3.7 µM
- Stability in HLM (% remaining) 30 min [3]: 37 ± 3 % remaining
- Stability in HLM (% remaining) 60 min [3]: 18 ± 1 % remaining
